Test results reported in ChEMBL document CHEMBL3244073, “1,2,4-Triazole amino nucleosides. 1-beta-D-3'-Amino-3'-deoxyribofuranosyl-1,2,4-triazole-3-carboxamide and related nucleosides” (1977).
Activity calls are given as the source filed them. The calls are words filed in the database; no cut-off is given here.

Columns and labels:
Human alphaherpesvirus 1 = test: Antiviral activity against Herpes simplex virus 1 HF assessed as inhibition of virus-induced cytopathogenicity; assay type: functional, organism-based
Procedure, shortened: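 Cytopathogenic effect of HSV-1 strain HF was scored in infected cell cultures exposed to the nucleoside. The procedure was a modified Ehrlich method, as run in earlier work.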

P388 = test: Cytotoxicity against mouse P388 cells after 72 hrs by hemocytometer-based cell counting method; assay type: functional; conditions: P388, 72 h, read-out: LD50 (the source's name)
Procedure, shortened: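 P-388 mouse lymphoid leukemia cells grown in tissue culture with the nucleoside present; cytotoxicity expressed as the LD50 concentration in µg/mL.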

N/C(=N/O)c1ncn([C@@H]2O[C@H](CO)[C@@H](N)[C@H]2O)n1 was tested. Which Activity (Human alphaherpesvirus 1) did it give?
Its Activity is “inactive”.

And the CC50 (P388)?
Its CC50 is > 100 µg/mL.

What does the source list for N/N=C(/N)c1ncn([C@@H]2O[C@H](CO)[C@@H](N)[C@H]2O)n1?
Activity (Human alphaherpesvirus 1): inactive; CC50 (P388): > 100 µg/mL

For NC(=O)c1ncnn1[C@@H]1O[C@H](CO)[C@@H](N)[C@H]1O, which Activity (Human alphaherpesvirus 1) is on record?
The Activity was “inactive”.

And the CC50 (P388)?
Its CC50 is > 100 µg/mL.

With N[C@H]1[C@@H](O)[C@H](n2cnc(C(=O)NO)n2)O[C@@H]1CO as the compound, how does the Activity (Human alphaherpesvirus 1) read?
The Activity was “inactive”.

What about the CC50 (P388) of the same compound?
The CC50 was > 100 µg/mL.

NC(=O)c1ncn([C@@H]2O[C@H](CO)[C@@H](N)[C@H]2O)n1 was tested. Which Activity (Human alphaherpesvirus 1) did it give?
Its Activity is “inactive”.

What about the CC50 (P388) of the same compound?
Its CC50 is > 100 µg/mL.

What does the source list for NNC(=O)c1ncn([C@@H]2O[C@H](CO)[C@@H](N)[C@H]2O)n1?
Activity (Human alphaherpesvirus 1): inactive; CC50 (P388): > 100 µg/mL
